According to ChEMBL document CHEMBL1139940, “2-Aryl-2-hydroxyethylamine substituted 4-oxo-4,7-dihydrothieno[2,3-b]pyridines as broad-spectrum inhibitors of human herpesvirus polymerases” (Bioorg Med Chem Lett, 2007):
Values after ≈ are worked out from the molar mass of the structure shown.

Experiments:
[1] = molecular target: T1, DNA polymerase catalytic subunit (Human cytomegalovirus (strain AD169) (HHV-5) (Human herpesvirus 5), UniProt P08546); assay: Inhibition of HCMV DNA polymerase by scintillation proximity assay; design: species or system Human betaherpesvirus 5
T1 sequence (P08546 whole entry): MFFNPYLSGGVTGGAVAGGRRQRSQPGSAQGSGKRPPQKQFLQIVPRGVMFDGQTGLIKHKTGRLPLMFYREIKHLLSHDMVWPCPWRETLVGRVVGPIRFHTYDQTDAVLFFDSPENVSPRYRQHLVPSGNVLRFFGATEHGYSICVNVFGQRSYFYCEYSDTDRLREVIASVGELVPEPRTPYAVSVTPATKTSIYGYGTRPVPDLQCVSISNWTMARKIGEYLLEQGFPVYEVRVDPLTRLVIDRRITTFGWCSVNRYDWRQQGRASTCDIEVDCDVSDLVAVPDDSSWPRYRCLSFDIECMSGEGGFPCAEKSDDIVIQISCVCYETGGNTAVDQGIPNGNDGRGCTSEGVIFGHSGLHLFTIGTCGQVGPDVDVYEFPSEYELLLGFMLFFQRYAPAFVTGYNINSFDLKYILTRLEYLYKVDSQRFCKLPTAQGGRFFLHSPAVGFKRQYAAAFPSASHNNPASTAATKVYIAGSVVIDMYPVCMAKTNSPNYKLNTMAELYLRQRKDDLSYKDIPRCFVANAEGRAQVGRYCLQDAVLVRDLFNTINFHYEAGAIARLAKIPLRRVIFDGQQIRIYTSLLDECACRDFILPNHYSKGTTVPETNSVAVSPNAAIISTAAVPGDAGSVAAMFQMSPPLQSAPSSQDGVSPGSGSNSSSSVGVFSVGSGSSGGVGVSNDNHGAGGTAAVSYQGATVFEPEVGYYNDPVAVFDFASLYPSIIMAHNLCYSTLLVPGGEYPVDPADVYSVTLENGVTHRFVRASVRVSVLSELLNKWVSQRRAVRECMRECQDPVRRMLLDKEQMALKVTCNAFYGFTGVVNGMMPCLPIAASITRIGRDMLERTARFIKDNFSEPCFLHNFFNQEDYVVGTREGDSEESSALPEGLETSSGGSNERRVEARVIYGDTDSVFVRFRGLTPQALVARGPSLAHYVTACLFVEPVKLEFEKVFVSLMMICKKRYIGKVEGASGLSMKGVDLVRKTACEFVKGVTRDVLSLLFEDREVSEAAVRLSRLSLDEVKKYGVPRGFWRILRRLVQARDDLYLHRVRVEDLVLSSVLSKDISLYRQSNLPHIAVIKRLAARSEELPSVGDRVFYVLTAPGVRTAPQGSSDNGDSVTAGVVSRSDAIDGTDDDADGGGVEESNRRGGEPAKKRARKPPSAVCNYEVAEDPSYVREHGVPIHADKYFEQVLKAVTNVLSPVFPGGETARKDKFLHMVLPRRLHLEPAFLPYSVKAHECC
In short: (§1)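 Purified viral or human DNA polymerase; incorporation of 3H-labeled nucleotide into template-primer measured by scintillation proximity.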

[2] = system: Human betaherpesvirus 5; assay: Antiviral activity against HCMV Davis in HFF cells by plaque reduction assay; assay type: functional, organism-based; conditions: Human betaherpesvirus 5, Davis
In short: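 Plaque reduction in human foreskin fibroblasts infected with Davis strain; values are means of at least two experiments, SD given.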

[3] = Aqueous solubility of the compound; assay type: physicochemical
[4] = Inhibition of HSV1 DNA polymerase by scintillation proximity assay; design: species or system Human alphaherpesvirus 1; in short: as §1
[5] = Inhibition of VZV DNA polymerase by scintillation proximity assay; design: species or system Human alphaherpesvirus 3; in short: as §1
[6] = system: Human alphaherpesvirus 1; assay: Antiviral activity against HSV1 KOS in Vero cells by plaque reduction assay; assay type: functional, organism-based; conditions: Human alphaherpesvirus 1, KOS
[7] = system: Human alphaherpesvirus 3; assay: Antiviral activity against VZV Webster in HFF cells by plaque reduction assay; assay type: functional, organism-based; conditions: Human alphaherpesvirus 3, Webster
[8] = Cytotoxicity against HFF cells after 3 days; assay type: cell-based; conditions: human
In short: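 Subconfluent replicating HFF monolayers exposed to compound for 3 days; viability scored by microscopic evaluation and quantitative neutral red dye uptake; CC50 from a single determination.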

[9] = Inhibition of human DNA polymerase alpha by scintillation proximity assay; in short: as §1
[10] = Inhibition of human DNA polymerase gamma by scintillation proximity assay; in short: as §1
[11] = Inhibition of human DNA polymerase delta by scintillation proximity assay; in short: as §1
[12] = Oral bioavailability in rat at 15 mg/kg; assay type: ADME, organism-based; conditions: in vivo
[13] = Oral bioavailability in dog at 15 mg/kg; assay type: ADME, organism-based, Canis lupus familiaris; conditions: in vivo
[14] = system: Human gammaherpesvirus 4; assay: Antiviral activity against EBV in GG68 cells after 72 hrs; assay type: functional, organism-based; conditions: human gammaherpesvirus 4, GG68, 72 h
In short: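 GG68 cells induced into lytic replication with 40 ng/mL TPA plus 4 mM n-butyric acid; compound added at 0.5% final DMSO; 72 h at 37 °C, then cells lysed and DNA harvested.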

[15] = Inhibition of EBV DNA polymerase by T7 quick-coupled transcription-translation system; design: species or system human gammaherpesvirus 4
In short: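 EBV polymerase plus BMRF-1 in 50 mM Tris pH 8, 70 mM NH4SO4, 10 mM MgCl2, dCTP/dTTP/dGTP, 0.5 µCi 32P-dATP, 100 µg/mL activated calf thymus DNA; compound added before enzyme, 1% final DMSO; 30 min at 37 °C; TCA precipitation onto glass filters, incorporated 32P counted by scintillation.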

Structure (SMILES) | IC50 [1] [nM] | IC50 [2] [nM] | other results
CC(O)CN(C)Cc1cc2c(=O)c(C(=O)NCc3ccc(Cl)cc3)cn(C)c2s1 (centres undefined) | 3530 | 1500 | –
CN(Cc1cc2c(=O)c(C(=O)NCc3cccc(Cl)c3)cn(C)c2s1)CC(O)c1ccccn1 (centres undefined) | 86 | 90 | solubility [3]: 9 µM (≈ 4.47 µg/mL)
CN(Cc1cc2c(=O)c(C(=O)NCc3ccc(Cl)cc3)cn(C)c2s1)C[C@@H](O)c1cnccn1 | 37 | 15 | IC50 [4]: 76 nM; IC50 [5]: 19 nM; IC50 [6]: 1600 nM; IC50 [7]: 7 nM; CC50 at 72 h [8]: > 100 µM; IC50 [9]: > 40 µM; IC50 [10]: > 40 µM; IC50 [11]: > 40 µM; bioavailability [12]: 21%; bioavailability [13]: 66%
CN(Cc1cc2c(=O)c(C(=O)NCc3ccc(Cl)cc3)cn(C)c2s1)CC(O)c1cnccn1 (centres undefined) | 85 | 65 | solubility [3]: 72 µM (≈ 35.9 µg/mL)
CN(Cc1cc2c(=O)c(C(=O)NCc3ccc(Cl)cc3)cn(C)c2s1)C[C@H](O)c1ccccc1 | 2550 | – | IC50 [4]: 10500 nM; IC50 [5]: 5000 nM
Cn1cc(C(=O)NCc2ccc(Cl)cc2)c(=O)c2cc(CN(CCO)CC(O)c3ccccc3)sc21 (centres undefined) | 1580 | 400 | –
CN(Cc1cc2c(=O)c(C(=O)NCc3ccc(Cl)cc3)cn(C)c2s1)CC(O)c1ccc(O)cc1 (centres undefined) | 100 | 57 | –
CN(Cc1cc2c(=O)c(C(=O)NCc3cccc(Cl)c3)cn(C)c2s1)C[C@@H](O)c1ccccn1 | 61 | 100 | IC50 [4]: 76 nM; IC50 [5]: 21 nM; IC50 [6]: 3000 nM; IC50 [7]: 2 nM; CC50 at 72 h [8]: > 100 µM; IC50 [9]: > 40 µM; IC50 [10]: > 40 µM; IC50 [11]: > 40 µM; IC50 [14]: 0.2 µM; bioavailability [12]: 45%; bioavailability [13]: 76%; IC50 [15]: 70 nM
C[C@H](O)CN(C)Cc1cc2c(=O)c(C(=O)NCc3ccc(Cl)cc3)cn(C)c2s1 | 35 | – | –
O=C(O)P(=O)(O)O [FOSCARNET] | – | – | IC50 [10]: < 0.28 µM
Cn1cc(C(=O)NCc2ccc(Cl)cc2)c(=O)c2cc(CNCC(O)c3ccccc3)sc21 (centres undefined) | 8400 | > 5000 | –
COc1cccc(C(O)CN(C)Cc2cc3c(=O)c(C(=O)NCc4ccc(Cl)cc4)cn(C)c3s2)c1 (centres undefined) | 87 | 20 | –
Nc1nc(O)c2ncn(COC(CO)CO)c2n1 [GANCICLOVIR] | – | – | CC50 at 72 h [8]: > 100 µM
CN(Cc1cc2c(=O)c(C(=O)NCc3ccc(Cl)cc3)cn(C)c2s1)CC(O)c1cccc(C#N)c1 (centres undefined) | 66 | 100 | –
CCN(Cc1cc2c(=O)c(C(=O)NCc3ccc(Cl)cc3)cn(C)c2s1)CC(O)c1ccccc1 (centres undefined) | 240 | 450 | –
CN(Cc1cc2c(=O)c(C(=O)NCc3cccc(Cl)c3)cn(C)c2s1)CC(O)c1ccc(F)cc1 (centres undefined) | 203 | 250 | –
Cn1cc(C(=O)NCc2ccc(Cl)cc2)c(=O)c2cc(CN(CC(O)c3ccccc3)C3CC3)sc21 (centres undefined) | 8900 | > 5000 | –

Structure (SMILES) | IC50 [1] [nM] | IC50 [2] [nM] | other results
CN(Cc1cc2c(=O)c(C(=O)NCc3ccc(Cl)cc3)cn(C)c2s1)C[C@@H](O)c1ccccc1 | – | – | IC50 [4]: 400 nM; IC50 [5]: 200 nM
CN(Cc1cc2c(=O)c(C(=O)NCc3ccc(Cl)cc3)cn(C)c2s1)CC(O)c1ccncc1 (centres undefined) | 200 | 85 | –
CN(Cc1cc2c(=O)c(C(=O)NCc3ccc(Cl)cc3)cn(C)c2s1)CC(O)c1ccc2ccccc2n1 (centres undefined) | 65 | 40 | –
CN(Cc1cc2c(=O)c(C(=O)NCc3ccc(Cl)cc3)cn(C)c2s1)CC(O)c1cccs1 (centres undefined) | 175 | 250 | –
CN(Cc1cc2c(=O)c(C(=O)NCc3cccc(Cl)c3)cn(C)c2s1)CC(O)c1cccnc1 (centres undefined) | 160 | 60 | –
CN(Cc1cc2c(=O)c(C(=O)NCc3ccc(Cl)cc3)cn(C)c2s1)CC(O)c1ncccn1 (centres undefined) | 100 | 100 | –
CN(Cc1cc2c(=O)c(C(=O)NCc3ccc(Cl)cc3)cn(C)c2s1)CC(O)c1ccoc1 (centres undefined) | 250 | 400 | –
CN(Cc1cc2c(=O)c(C(=O)NCc3ccc(Cl)cc3)cn(C)c2s1)CC(O)c1nccs1 (centres undefined) | 235 | 200 | –
CN(Cc1cc2c(=O)c(C(=O)NCc3ccc(Cl)cc3)cn(C)c2s1)CC(O)c1cc2ccccc2o1 (centres undefined) | 12 | 150 | –
CN(Cc1cc2c(=O)c(C(=O)NCc3ccc(F)cc3)cn(C)c2s1)CC(O)c1ccc(F)cc1 (centres undefined) | 220 | 200 | –
Nc1nc2c(ncn2COCCO)c(=O)[nH]1 [ACYCLOVIR] | – | – | CC50 at 72 h [8]: > 100 µM; IC50 [14]: 6.9 µM
CC(C)C(O)CN(C)Cc1cc2c(=O)c(C(=O)NCc3ccc(Cl)cc3)cn(C)c2s1 (centres undefined) | 17500 | > 5000 | –
CN(Cc1cc2c(=O)c(C(=O)NCc3ccc(Cl)cc3)cn(C)c2s1)CC(O)c1ccco1 (centres undefined) | 77 | 30 | solubility [3]: 0.4 µM (≈ 0.194 µg/mL)
CN(Cc1cc2c(=O)c(C(=O)NCc3ccc(Cl)cc3)cn(C)c2s1)CC(O)c1ccc(C#N)cc1 (centres undefined) | 315 | 300 | –
CN(Cc1cc2c(=O)c(C(=O)NCc3ccc(Cl)cc3)cn(C)c2s1)CC(O)c1ccccc1 (centres undefined) | 100 | 180 | –
CC(C)N(Cc1cc2c(=O)c(C(=O)NCc3ccc(Cl)cc3)cn(C)c2s1)CC(O)c1ccccc1 (centres undefined) | 2040 | 1600 | –
